The structures appear in SMILES notation.

The IC50 is the midpoint of a concentration-inhibition curve.

Assay [1] is described as follows: In vitro inhibition of the Protein kinase C tyrosine kinase activity in A431 membranes. In kind it is cell membranes.
Another assay deals with Balb/MK. As to the kind of experiment: Tested for antiproliferative activity using mouse epidermal keratinocytes cell line (BALB/MK). The class given is functional, cell-based. An outline of the steps:
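BALB/MK mouse epidermal keratinocytes, which depend on EGF to proliferate. Compounds were kept as 10 mM DMSO stocks and freshly diluted. They were added 24 h after plating, at a final DMSO concentration of 0.5%. Growth was read by methylene blue staining after 3–5 days, and IC50 was determined.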

The next assay has as its system Mus musculus. As to the kind of experiment: Inhibition of EGF-dependent tyrosine phosphorylation in xenografts of the BT-20 tumor in nude mice. In kind it is functional, organism-based.
Assay [2] deals with Proto-oncogene tyrosine-protein kinase Src (Homo sapiens, UniProt P12931). As to the kind of experiment: In vitro inhibition of the c-src tyrosine kinase activity in A431 membranes using angiotensin II as phosphate acceptor as substrate. In kind it is cell membranes.
Sequence of Proto-oncogene tyrosine-protein kinase Src (P12931 2-536 limits assumed): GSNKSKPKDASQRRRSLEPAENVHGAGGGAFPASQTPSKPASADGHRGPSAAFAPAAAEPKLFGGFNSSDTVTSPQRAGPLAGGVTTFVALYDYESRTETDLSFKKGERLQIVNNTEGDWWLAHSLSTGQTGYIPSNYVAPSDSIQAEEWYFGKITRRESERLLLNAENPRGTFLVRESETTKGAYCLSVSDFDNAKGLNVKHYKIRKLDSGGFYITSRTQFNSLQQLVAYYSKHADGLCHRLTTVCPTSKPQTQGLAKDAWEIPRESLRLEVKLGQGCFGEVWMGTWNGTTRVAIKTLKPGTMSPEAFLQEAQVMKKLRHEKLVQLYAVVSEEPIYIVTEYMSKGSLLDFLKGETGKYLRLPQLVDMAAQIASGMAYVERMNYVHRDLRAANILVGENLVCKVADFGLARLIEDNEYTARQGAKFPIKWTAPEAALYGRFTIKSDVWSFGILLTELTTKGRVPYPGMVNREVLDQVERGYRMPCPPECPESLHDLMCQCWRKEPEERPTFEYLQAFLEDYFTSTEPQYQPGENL
The target in assay [3] is v-abl tyrosine kinase (Abelson murine leukemia virus) (UniProt P00521). As to the kind of experiment: In vitro inhibition of the v-abl tyrosine kinase activity using purified v-abl kinase.
Sequence of v-abl tyrosine kinase (Abelson murine leukemia virus) (P00521 whole entry, looked up): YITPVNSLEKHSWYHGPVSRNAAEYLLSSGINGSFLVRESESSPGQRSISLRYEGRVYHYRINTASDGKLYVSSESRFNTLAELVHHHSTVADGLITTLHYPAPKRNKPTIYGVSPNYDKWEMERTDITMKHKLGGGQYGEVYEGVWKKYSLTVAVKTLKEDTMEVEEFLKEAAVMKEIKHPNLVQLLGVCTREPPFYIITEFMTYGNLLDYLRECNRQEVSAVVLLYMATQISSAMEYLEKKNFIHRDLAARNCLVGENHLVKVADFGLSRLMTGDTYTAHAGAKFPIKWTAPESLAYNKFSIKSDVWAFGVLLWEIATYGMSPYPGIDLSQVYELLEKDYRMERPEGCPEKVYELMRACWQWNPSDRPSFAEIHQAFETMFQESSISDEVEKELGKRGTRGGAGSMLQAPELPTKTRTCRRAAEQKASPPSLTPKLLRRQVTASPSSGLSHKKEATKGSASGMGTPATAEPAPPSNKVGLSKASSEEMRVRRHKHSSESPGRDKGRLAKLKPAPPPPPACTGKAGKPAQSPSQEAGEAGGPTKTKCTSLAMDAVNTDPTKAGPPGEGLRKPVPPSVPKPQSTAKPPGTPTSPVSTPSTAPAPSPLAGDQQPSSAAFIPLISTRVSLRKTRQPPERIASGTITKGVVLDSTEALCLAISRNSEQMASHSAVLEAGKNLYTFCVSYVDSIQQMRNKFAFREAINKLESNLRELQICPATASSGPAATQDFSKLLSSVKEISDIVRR
Assay [4] deals with Epidermal growth factor receptor (Homo sapiens, UniProt P00533). As to the kind of experiment: In vitro inhibition of the Epidermal growth factor receptor activity in A431 membranes.
Sequence of Epidermal growth factor receptor (P00533 whole entry): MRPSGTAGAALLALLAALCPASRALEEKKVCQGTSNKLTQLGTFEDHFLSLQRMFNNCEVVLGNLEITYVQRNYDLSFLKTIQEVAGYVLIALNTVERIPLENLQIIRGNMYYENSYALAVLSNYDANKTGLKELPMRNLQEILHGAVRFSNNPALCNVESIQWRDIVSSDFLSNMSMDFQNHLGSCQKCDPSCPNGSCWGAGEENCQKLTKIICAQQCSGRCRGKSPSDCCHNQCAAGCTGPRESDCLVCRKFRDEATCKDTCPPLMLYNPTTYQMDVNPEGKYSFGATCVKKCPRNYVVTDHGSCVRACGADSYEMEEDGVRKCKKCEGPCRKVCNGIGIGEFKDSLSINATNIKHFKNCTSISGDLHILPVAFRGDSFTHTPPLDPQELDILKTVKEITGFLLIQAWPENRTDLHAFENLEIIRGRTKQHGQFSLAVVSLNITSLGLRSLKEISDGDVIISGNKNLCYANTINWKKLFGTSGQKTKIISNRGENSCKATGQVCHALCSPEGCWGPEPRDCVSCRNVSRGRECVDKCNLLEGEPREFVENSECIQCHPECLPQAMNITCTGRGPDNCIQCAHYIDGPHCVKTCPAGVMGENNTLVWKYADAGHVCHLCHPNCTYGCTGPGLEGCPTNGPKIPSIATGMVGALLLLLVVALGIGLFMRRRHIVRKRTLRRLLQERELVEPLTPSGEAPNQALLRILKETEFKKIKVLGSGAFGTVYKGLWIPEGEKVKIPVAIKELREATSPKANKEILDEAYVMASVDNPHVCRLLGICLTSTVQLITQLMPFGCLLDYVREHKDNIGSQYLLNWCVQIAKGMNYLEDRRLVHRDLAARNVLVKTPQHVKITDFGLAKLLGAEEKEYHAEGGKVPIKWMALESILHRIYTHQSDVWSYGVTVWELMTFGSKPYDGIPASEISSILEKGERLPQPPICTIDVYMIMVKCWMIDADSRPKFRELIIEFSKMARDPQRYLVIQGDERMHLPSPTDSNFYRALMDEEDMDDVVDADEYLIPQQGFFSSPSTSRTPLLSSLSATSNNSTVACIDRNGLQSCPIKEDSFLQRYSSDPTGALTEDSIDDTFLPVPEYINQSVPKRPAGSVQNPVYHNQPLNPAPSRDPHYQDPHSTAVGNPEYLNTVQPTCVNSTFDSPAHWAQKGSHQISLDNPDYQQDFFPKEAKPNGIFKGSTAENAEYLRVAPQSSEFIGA
Another assay relates to A431 (Homo sapiens). As to the kind of experiment: Inhibition of EGF-dependent tyrosine phosphorylation in A431 cells.

Take `C=C(CN(C)C)C(=O)c1ccc(OS(=O)(=O)c2ccc(C(=O)O)c(O)c2)cc1`: the half-inhibitory concentration (IC50) in assay [1] is 140 µM; with Balb/MK it was above 50 µM.

For `C=C(CN(C)C)C(=O)c1ccccc1`, the 50% inhibitory concentration (IC50) is 500 µM in assay [1]; 9.3 µM in the assay on Balb/MK; above 100 µM in the assay on Mus musculus; above 100 µM in assay [2]; above 100 µM in assay [3]; 5.6 µM in assay [4].

As to `Cc1ccc(SCC(CN(C)C)C(=O)c2ccc(OCc3ccccc3)cc2)cc1C` (configuration not stated), the half-maximal inhibitory concentration (IC50) was above 500 µM in assay [1]; 100 µM in the assay on A431 (Homo sapiens); 1.21 µM in the assay with Balb/MK; above 100 µM in assay [2]; above 100 µM in assay [3]; 2.1 µM in assay [4].

As for `COC(=O)c1ccccc1SCC(CN(C)C)C(=O)c1ccc(OCc2ccccc2)cc1` (configuration not stated), the concentration for half-maximal inhibition (IC50) in assay [1] is above 500 µM; with A431 (Homo sapiens), 25 µM; with Balb/MK, 1.24 µM; in assay [2], above 100 µM; in assay [3] it was above 100 µM; in assay [4] it was 8.8 µM.

For `CN(C)CC(CSc1ccccc1)C(=O)c1ccc(OCc2ccccc2)cc1` (configuration not stated), the IC50 in assay [1] was above 500 µM; in the assay on A431 (Homo sapiens), 100 µM; in the assay on Balb/MK, 1.6 µM; in assay [2], above 50 µM; in assay [3], above 50 µM; in assay [4], 7.3 µM.

Regarding `CN(C)CC(CNNC(N)=O)C(=O)c1ccc(OCc2ccccc2)cc1` (configuration not stated), the half-maximal inhibitory concentration (IC50) was above 500 µM in assay [1]; 50 µM in the assay with A431 (Homo sapiens); 2 µM in the assay with Balb/MK; above 100 µM in assay [2]; above 100 µM in assay [3]; 3.9 µM in assay [4].

Turning to `C=C(CN(C)C)C(=O)c1ccc(OCc2ccccc2)c(O)c1`, the half-maximal inhibitory concentration (IC50) was 86 µM in assay [1]; above 100 µM in the assay with A431 (Homo sapiens); 3.3 µM in the assay with Balb/MK; 50 µM in assay [2]; above 50 µM in assay [3]; 0.67 µM in assay [4].

Turning to `CCOC(=O)C1CCN(CCC(=O)c2ccc(OCc3ccccc3)cc2)CC1`, the 50% inhibitory concentration (IC50) was above 500 µM in assay [1]; above 100 µM with A431 (Homo sapiens); 40.2 µM in the assay with Balb/MK; above 100 µM in assay [2]; above 100 µM in assay [3]; 0.3 µM in assay [4].

As for `O=C(CCN1CCOCC1)c1ccc(OCc2ccccc2)cc1`, the IC50 in assay [1] was 420 µM; in the assay with A431 (Homo sapiens), above 100 µM; with Balb/MK, 33.9 µM; in assay [2], above 100 µM; in assay [3] it was above 100 µM; in assay [4], 1.5 µM.

On to `CN(C)CC(CSCCN)C(=O)c1ccc(OCc2ccccc2)cc1` (configuration not stated), for which the 50% inhibitory concentration (IC50) was above 100 µM in assay [1]; 25 µM in the assay with A431 (Homo sapiens); 4.1 µM in the assay on Balb/MK; above 100 µM in assay [2]; above 50 µM in assay [3]; 8.8 µM in assay [4].

For `CN(C)CCCC(=O)c1ccc(OCc2ccccc2)cc1`, the IC50 in the assay on A431 (Homo sapiens) is above 100 µM; in the assay on Balb/MK it was above 50 µM; in assay [3], above 100 µM; in assay [4], above 100 µM.

For the molecule `CC(CN(C)C)C(=O)c1ccc(OS(=O)(=O)c2ccc(C(=O)O)cc2)cc1` (configuration not stated), the values for the concentration for half-maximal inhibition (IC50) (in the assay on A431 (Homo sapiens); in the assay with Balb/MK; in assay [4]) were 100 µM, above 50 µM and 100 µM, respectively.

Regarding `C=C(CN1CCOCC1)C(=O)c1ccc(OCc2ccccc2)cc1`, the IC50 in assay [1] was 110 µM; with A431 (Homo sapiens), 100 µM; with Balb/MK, 1.8 µM; in assay [2], above 100 µM; in assay [3], above 100 µM; in assay [4], 1.1 µM.

As to `C=C(CN1CCCCC1)C(=O)c1ccc(OCc2ccccc2)cc1`, the IC50 in assay [1] was 140 µM; in the assay on A431 (Homo sapiens) it was above 100 µM; with Balb/MK, 3.5 µM; in assay [2] it was above 100 µM; in assay [3] it was above 100 µM; in assay [4], 1.1 µM.

In the case of `C=C(CN1CCNCC1)C(=O)c1ccc(OCc2ccccc2)cc1`, the IC50 is 310 µM in assay [1]; above 100 µM in the assay on A431 (Homo sapiens); 0.95 µM with Balb/MK; above 100 µM in assay [2]; above 100 µM in assay [3]; 1.5 µM in assay [4].

As for `CN(C)CCC(=O)c1ccc(OCc2ccccc2)cc1`, the IC50 in assay [1] is above 100 µM; with A431 (Homo sapiens), above 100 µM; with Balb/MK, 46.2 µM; in assay [2], above 100 µM; in assay [3], above 100 µM; in assay [4], 1.5 µM.

Turning to `O=C(CCN1CCCCC1)c1ccc(OCc2ccccc2)cc1`, the half-inhibitory concentration (IC50) was above 500 µM in assay [1]; 100 µM with A431 (Homo sapiens); 25.6 µM in the assay on Balb/MK; above 100 µM in assay [2]; above 100 µM in assay [3]; 1.8 µM in assay [4].

As to `C=C(CN(C)C)C(=O)c1ccc(OS(=O)(=O)c2ccc(C(=O)N(C)C)cc2)cc1`, the IC50 in assay [1] is 180 µM; with Balb/MK it was 2.8 µM; in assay [2], above 50 µM; in assay [3], 70 µM; in assay [4], 0.7 µM.

Regarding `C=C(CN(C)C)C(=O)c1ccc(OCc2ccccc2)cc1`, the 50% inhibitory concentration (IC50) in assay [1] is 215 µM; in the assay with Balb/MK, 6.1 µM; in assay [2], above 100 µM; in assay [3], above 100 µM.

Regarding `CN(C)CCC(=O)c1ccc(OCc2ccccc2)c(O)c1`, the IC50 in assay [1] is 500 µM; in the assay with A431 (Homo sapiens), 50 µM; with Balb/MK, 9.3 µM; in assay [2], above 50 µM; in assay [3] it was above 100 µM; in assay [4] it was 0.36 µM.

Consider `C=C(CN(C)C)C(=O)c1ccc(OS(=O)(=O)c2ccc(C(=O)O)cc2)cc1`, for which the IC50 is above 500 µM in assay [1]; 100 µM with A431 (Homo sapiens); above 50 µM with Balb/MK; above 100 µM in assay [2]; 50 µM in assay [3]; 0.23 µM in assay [4].

As for `O=c1c(-c2ccc(O)cc2)coc2cc(O)cc(O)c12` [GENISTEIN], the concentration for half-maximal inhibition (IC50) in assay [1] is 15 µM; in assay [2] it was 75 µM; in assay [3], 10 µM.
